Laboratory results taken from publication PMC2668526 (Bioorganic & medicinal chemistry, 2008).
“And” between values parts separate entries of the source, which are not always exact repeats. Equal entries are not always repeated. Where two headings read alike, the source gives them in different places. One block for each molecule: values may come before it. Where a SMILES comes first, the peptide text is derived from it. The star is where a group is joined. ClAc = O=C(CCl)*; NHOH = ON*

Legend:
rat PAM [1] = target: T1, rat PAM (Rattus norvegicus, UniProt P14925); test: Bifunctional rat PAM inhibition; assay type: biochemical
T1 sequence (P14925 36-715 isoform P14925-2 limits assumed): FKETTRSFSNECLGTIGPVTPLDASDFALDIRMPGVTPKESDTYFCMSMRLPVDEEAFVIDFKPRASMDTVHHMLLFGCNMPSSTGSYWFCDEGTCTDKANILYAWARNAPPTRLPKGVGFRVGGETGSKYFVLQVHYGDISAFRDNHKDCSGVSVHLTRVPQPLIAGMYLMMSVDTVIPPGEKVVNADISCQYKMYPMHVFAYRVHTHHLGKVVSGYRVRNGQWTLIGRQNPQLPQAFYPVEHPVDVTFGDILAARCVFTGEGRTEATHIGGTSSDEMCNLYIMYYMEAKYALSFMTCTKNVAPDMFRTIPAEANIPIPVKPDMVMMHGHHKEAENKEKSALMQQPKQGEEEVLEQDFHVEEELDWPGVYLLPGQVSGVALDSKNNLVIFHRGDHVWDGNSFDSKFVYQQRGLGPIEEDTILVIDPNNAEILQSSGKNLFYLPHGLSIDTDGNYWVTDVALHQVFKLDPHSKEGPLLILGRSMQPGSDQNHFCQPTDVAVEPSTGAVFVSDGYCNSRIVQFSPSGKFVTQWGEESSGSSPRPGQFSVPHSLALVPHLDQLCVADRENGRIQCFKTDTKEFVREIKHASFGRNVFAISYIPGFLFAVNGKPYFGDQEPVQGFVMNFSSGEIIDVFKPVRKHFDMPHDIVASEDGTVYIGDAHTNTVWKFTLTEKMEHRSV

rat PAM [2] = target: T1, rat PAM; test: Steady-state kinetics of rat bifunctional PAM substrates; settings: for (V/K)app as percent of the corresponding glycine substrate: D-alanine substrate vs. corresponding glycine substrate; for (V/K)app / Km: O2 consumption, 5.0 mM ascorbate, pH 6.0, 37 °C; for Km: read-out: KM,app; for Rel. (V/K)app: relative to hippuric acid = 1.0
B. germanica PHM = B. germanica PHM inhibition; assay type: biochemical, Blatella germanica; settings: for RatKi,s/InsectKi,s: ratio rat PAM Ki,s to B. germanica PHM Ki,s; for Ki: read-out: Ki,s vs. B. germanica PHM, N-dansyl-Tyr-Val-Gly amidation
DU 145 cells = test: Growth of human prostate DU 145 cells; assay type: cell-based; settings: for antiproliferative concentration relative to Ki,s for PHM: DU 145 cells vs. in vitro Ki,s
Summary of the method: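 DU 145 cells in EMEM (Earle's salts, 2 mM glutamine, 1.0 mM pyruvate, 0.1 mM amino acids, 10% FBS, penicillin/streptomycin). Grown to 80% confluency, trypsinized, seeded at 50,000 cells/well, adhered 24 h. Medium then replaced with or without test compound; 10 μM 4-HPR as positive control. Counted at 8, 24, 48, 72, 96 h: PBS wash, trypsin/EDTA detachment, Trypan blue, hemacytometer viable/non-viable count.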

PHM = settings: cited from earlier work; for Km: read-out: KM,app
PAL activity of rat PAM = PAL activity of rat PAM (Rattus norvegicus, UniProt P14925); test: Inhibition of PAL activity; assay type: biochemical; settings: read-out: inhibition of PAL activity
Summary of the method: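 Recombinant type A rat medullary thyroid carcinoma PAM (1.5–3.0 μg) started reactions at 37.0 °C. Buffer: 100 mM MES/NaOH pH 6.0, 30 mM NaCl, 1% ethanol, 0.001% Triton X-100. Substrate: 2.0 mM (R,S)-α-hydroxyhippuric acid, with 0 or 750 μM test compound. No-enzyme blank included. TFA quench at 20 min. Glyoxylate measured spectrophotometrically against a standard curve.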

[3] = Ki,s, rat PAM, absence of DMSO, competitive inhibition assumed

Ki (rat PAM [1]; [3]): 1000 µM
Molecule: CC(C)C[C@H](NC(=O)[C@@H]1CCCN1)C(=O)NCC(=O)NO [compound 74, Pro-Leu-Gly hydroxamic acid] (H-Pro-Leu-Gly-{NHOH})

Ki (rat PAM [1]; [3]): 54 ± 4 µM
Molecule: O=C(O)COC(=O)Nc1ccccc1 [compound 65, O-(Phenylcarbamoyl)glycolic acid]

increase of (V/K)app over hippurate 1 (rat PAM [2]): ~ 30 fold
ratio of (V/K)app to that of 3-(2-furyl)acryloylglycine 26 (rat PAM [2]): about 70
Molecule: O=C(O)CNC(=O)CCCCCc1ccccc1 [compound 50, 6-Phenylhexanoylglycine]

Molecule: O=C(NCP(=O)(O)O)c1cccnc1 [compound 80, (Nicotinamidomethyl)phosphonic acid]
Ki (rat PAM [1]): > 75000 µM
inhibition of PHM (O2 consumption) (rat PAM [1]; 28 mM compound, 200 μM N-octanoylglycine as substrate): no inhibition

Ki (rat PAM [1]; [3]): 300 ± 20 µM
Molecule: O=C(NO)c1ccccc1O [compound 71, Salicylhydroxamic acid]

(V/K)app as percent of the corresponding glycine substrate (rat PAM [2]): 0.05–0.3%
Molecule: C[C@@H](NC(=O)c1ccccc1)C(=O)O [compound 52, Benzoyl-D-alanine]

Ki (rat PAM [1]; [3]): 3.5 ± 0.4 µM
Ki (B. germanica PHM): 14 ± 1 µM
Molecule: Cc1ccc(C(=S)SCC(=O)O)cc1 [compound 57, S-(4-Methylthiobenzoyl)thioglycolic acid]
RatKi,s/InsectKi,s (B. germanica PHM): 0.25
antiproliferative concentration relative to Ki,s for PHM (DU 145 cells): 60–300 fold

(V/K)app (rat PAM [2]): (8.3 ± 0.7) × 10^4 M^−1 s^−1
Km (rat PAM [2]): 36 ± 4 µM
Rel. (V/K)app (rat PAM [2]): 13
Molecule: 2-Pyridylmercaptoacetylglycine [compound 47]

Molecule: N[C@@H](CCC(=O)N[C@@H](CS)C(=O)NCC(=O)O)C(=O)O [glutathione]
Km (PHM): 130 µM

Molecule: O=C(O)CNC(=O)CNC(=O)CCl [compound 34, Chloroacetyl-Gly-Gly] (ClAc-Gly-Gly-OH)
(V/K)app (rat PAM [2]): (2.1± 0.1) × 10^4 M^−1 s^−1
Km (rat PAM [2]): 420 ± 30 µM

Ki (rat PAM [1]; [3]): 380 ± 40 µM
Ki (B. germanica PHM): 56 ± 6 µM
Molecule: O=C(O)CSc1ccccc1 [compound 72, S-Phenylmercaptoacetic Acid]
RatKi,s/InsectKi,s (B. germanica PHM): 6.9

Ki (rat PAM [1]; [3]): 0.54 ± 0.05 µM
Molecule: CCCCCCCCCCCC(=S)SCC(=O)O [compound 55, S-(Thiolauroyl)thioglycolic acid]

(V/K)app (rat PAM [2]): (2.5 ± 0.1) × 10^3 M^−1 s^−1
Molecule: 3-Indolylacetylglycine [compound 24]

(V/K)app (rat PAM [2]): (8.2 ± 0.3) × 10^3 M^−1 s^−1
Km (rat PAM [2]): 220 ± 10 µM
Rel. (V/K)app (rat PAM [2]): 1.3
Molecule: 2-Propylmercaptoacetylglycine [compound 29]

Ki (rat PAM [1]; Ki,s, rat PAM, […] DMSO): 30 µM
Ki (rat PAM [1]; [3]): 9.4 ± 0.8 µM
Ki (B. germanica PHM): 0.87 ± 0.11 µM
Molecule: O=C(O)CSC(=S)CCc1ccccc1 [compound 62, S-(3-Phenylthiopropionyl)thioglycolic acid]
RatKi,s/InsectKi,s (B. germanica PHM): 11

Ki (rat PAM [1]; [3]): 5.7 ± 0.4 µM
Molecule: CC(C#N)(CCC(=O)O)SC(=S)c1ccccc1 (stereo not drawn) [compound 58, S-(Thiobenzoyl)-4-mercapto-4-cyanopentanoic acid]

Molecule: CC1=C(/C=C/C(C)=C/C=C/C(C)=C/C(=O)Nc2ccc(O)cc2)C(C)(C)CCC1 [4-HPR, N-(4-hydroxyphenyl) retinamide, reference compound]
effect on cell growth (positive control) (DU 145 cells; DU 145 cells, 10 μM, 48 hr): completely eliminates cell growth

Ki (rat PAM [1]; [3]): 58 ± 9 µM
Molecule: CC(SC(=S)c1ccccc1)C(=O)O (racemic) [compound 66, S-(Thiobenzoyl)-(R,S)-thiolactic acid]

Ki (rat PAM [1]; [3]): 7.2 ± 0.9 µM
Molecule: CC(NC(=S)c1ccccc1)C(=O)O (stereo not drawn) [compound 59, N-(Thiobenzoyl)-(D,L)-alanine]

Ki (rat PAM [1]; [3]): 8.6 ± 1.4 µM
Ki (B. germanica PHM): 5.4 ± 0.3 µM
inhibition at 750 µM (PAL activity of rat PAM): ~40%
Molecule: O=C(O)CSC(=S)Nc1ccccc1 [compound 61, S-(Phenylthiocarbamoyl)thioglycolic acid]
RatKi,s/InsectKi,s (B. germanica PHM): 1.6

Ki (rat PAM [1]; [3]): 1400 µM
Molecule: O=C(NCC[C@H](O)C(=O)O)OCc1ccccc1 [compound 75, (S)-N-CBZ-4-amino-2-hydroxybutyric acid]

Ki (rat PAM [1]; [3]): 18000 µM
Molecule: O=C(O)CNCc1ccccc1 [compound 79, N-Benzylglycine]

(V/K)app as percent of the corresponding glycine substrate (rat PAM [2]): 0.05–0.3%
Molecule: CC(=O)N[C@H](C)C(=O)O [compound 51, Acetyl-D-alanine]

Ki (rat PAM [1]; Ki,s, rat PAM, […] DMSO): 110 ± 20 µM
Molecule: O=C(O)CNC(=S)Nc1ccccc1 [compound 69, N-Phenylthiohydantoic acid]

Ki (rat PAM [1]; [3]): 110 ± 10 µM
Molecule: CCOC(=O)CSC(=S)c1ccc(C)cc1 [compound 70, S-(4-Methylthiobenzoyl)thioglycolic acid ethyl ester]

Molecule: methyl ester of N-dansyl-Tyr-Val-Gly
Ki (PHM; read-out: Ki,s, ref 20a): 54 µM

Ki (rat PAM [1]; [3]): 7900 µM
Molecule: NCC(=O)NNC(=O)OCc1ccccc1 [compound 78, (CBZ-hydrazido)glycine]

Ki (rat PAM [1]; [3]): 69 ± 7 µM
Molecule: O=C(NC(CSC(=O)c1ccccc1)C(=O)O)c1ccccc1 (stereo in doubt) [compound 68, N,S-Dibenzoyl-L-cysteine]

Ki (rat PAM [1]; [3]): 1000 µM
Molecule: O=C(O)CONC(=O)c1ccccc1 [compound 73, O-Benzamidoglycolic acid]

(V/K)app lower than that of 6-phenylhexanoylglycine 50 (rat PAM [2]): ~ 2.5 fold
Molecule: O=C(O)CNC(=O)CCCCCCCc1ccccc1 [compound 46, 8-Phenyloctanoylglycine]

Molecule: O=C(O)CNC(=O)c1ccccc1O [salicylurate]
Km (PHM; ref 23b): 860 µM

(V/K)app as percent of the corresponding glycine substrate (rat PAM [2]): 0.05–0.3%
Molecule: C[C@@H](NC(=O)OCc1ccccc1)C(=O)O [compound 53, CBZ-D-alanine]

Ki (rat PAM [1]; [3]): 1500 µM
Molecule: O=C(N[C@H](CO)C(=O)O)c1ccccc1 [compound 76, N-(Benzoyl)-D-serine]

Ki (rat PAM [1]; [3]): 2.6 ± 0.7 µM
Ki (B. germanica PHM): 5.5 ± 0.8 µM
Molecule: O=C(O)CCSC(=S)Nc1ccccc1 [compound 56, S-(Phenylthiocarbamoyl)-3-mercaptopropionic acid]
RatKi,s/InsectKi,s (B. germanica PHM): 0.47

Ki (rat PAM [1]; Ki,s, rat PAM, […] DMSO): 49 µM
Ki (rat PAM [1]; [3]): 39 ± 5 µM
Ki (B. germanica PHM): 92 ± 10 µM
Molecule: O=C(O)CSC(=S)c1ccccc1 [compound 64, S-(Thiobenzoyl)thioglycolic acid]

Ki (rat PAM [1]; Ki,s, rat PAM, […] DMSO): 13 µM
Ki (rat PAM [1]; [3]): 7.9 ± 2.8 µM
Ki (B. germanica PHM): 3.6 ± 0.6 µM
Molecule: O=C(O)CSC(=S)Cc1ccccc1 [compound 60, S-(2-Phenylthioacetyl)thioglycolic acid]
RatKi,s/InsectKi,s (B. germanica PHM): 2.1
antiproliferative concentration relative to Ki,s for PHM (DU 145 cells): ~ 60 fold and 60–300 fold
concentration showing significant anti-proliferative effects (DU 145 cells; DU 145 cells, Fig. 2): > 500 µM
